The source of these data is ChEMBL document CHEMBL4373712, “Bioactivatable Pseudotripeptidization of Cyclic Dipeptides To Increase the Affinity toward Oligopeptide Transporter 1 for Enhanced Oral Absorption: An Application to Cyclo(l-Hyp-l-Ser) (JBP485)” (J Med Chem, 2019).

Data set [1] can be described thus: Terminal half-life in Sprague-Dawley rat at 12 mg/kg, po by UPLC-MS/MS analysis. It counts as ADME, organism-based. Particulars: in vivo, read-out: beta t1/2 (converted). The essentials:
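Fasted male SD rats (200–250 g), oral 12 mg/kg (prodrugs calculated as JBP485). Jugular blood 0.083–10 h, centrifuged, plasma JBP485 by UPLC-MS/MS; n=6.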

The nature of data set [2]: AUC (0 to t) in Sprague-Dawley rat at 6 mg/kg, iv by UPLC-MS/MS analysis. The format is ADME, organism-based. Particulars: in vivo. The essentials: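 Male SD rats, 200-250 g, fasted 12 h with water, n=6. Oral dose of 12 mg/kg as JBP485 equivalent; dose-effect arms at 12 and 100 mg/kg. JBP485 given iv at 6 mg/kg as the reference. Jugular blood taken at 0.083-10 h. Plasma JBP485 by UPLC-MS/MS. Absolute F = (AUCpo×Div)/(AUCiv×Dpo)×100%, using AUC0-t.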

For data set [3], the target named is T1, Solute carrier family 15 member 1 (Rattus norvegicus, UniProt P51574).
T1 sequence (P51574 whole entry): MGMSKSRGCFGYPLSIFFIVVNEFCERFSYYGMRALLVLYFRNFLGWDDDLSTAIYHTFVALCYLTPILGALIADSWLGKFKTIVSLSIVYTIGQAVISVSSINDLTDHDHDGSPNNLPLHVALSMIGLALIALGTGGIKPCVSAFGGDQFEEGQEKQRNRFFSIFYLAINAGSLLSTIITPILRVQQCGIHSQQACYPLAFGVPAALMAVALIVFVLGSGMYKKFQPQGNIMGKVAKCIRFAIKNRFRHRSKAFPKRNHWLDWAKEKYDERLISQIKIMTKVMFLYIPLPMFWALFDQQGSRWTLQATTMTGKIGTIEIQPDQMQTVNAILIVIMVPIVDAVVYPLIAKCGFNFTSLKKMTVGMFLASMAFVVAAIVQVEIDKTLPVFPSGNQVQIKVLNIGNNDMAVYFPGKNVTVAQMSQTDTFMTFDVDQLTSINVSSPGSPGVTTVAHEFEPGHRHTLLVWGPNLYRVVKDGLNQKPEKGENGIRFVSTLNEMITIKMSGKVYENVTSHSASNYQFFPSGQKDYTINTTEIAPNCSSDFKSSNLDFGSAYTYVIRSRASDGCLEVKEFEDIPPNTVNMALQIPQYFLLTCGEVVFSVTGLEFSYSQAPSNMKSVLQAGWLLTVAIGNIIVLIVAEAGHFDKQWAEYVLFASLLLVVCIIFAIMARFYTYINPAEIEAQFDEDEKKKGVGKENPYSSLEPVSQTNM
In words: Ratio of test compound effect to JBP485 effect for substrate activity at PEPT1 in Sprague-Dawley rat jejunum assessed as effective permeability. The format is ADME, tissue-based. The essentials: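 In situ single-pass jejunal perfusion in fasted (12 h) male SD rats anaesthetised with urethane 1.5 g/kg i.p. About 10 cm of jejunum was perfused at 0.2 mL/min with pH 6.0 HEPES buffer containing 5 mM compound. Outflow was collected 15–120 min after steady state and assayed by HPLC. Peff was calculated from outlet/inlet concentration and volume ratios and segment radius and length.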

As for `O=C1N[C@@H](CO)C(=O)N2C[C@H](O)C[C@@H]12`, the half-life in data set [1] was 2.12 h. This compound came in with an AUCt in data set [2] of 194 µM·h.
As to `CC(C)[C@H](N)C(=O)OC[C@@H]1NC(=O)[C@@H]2C[C@@H](O)CN2C1=O`, the Ratio in data set [3] came to 6.03.
